“Also recorded” adds a separate entry of the source. Blank lines part the entries; values can stand above or below the molecule they belong to.
What was measured:
[1] = molecular target: T1, CT-L proteolytic activity of the purified rabbit 20S proteasome (Oryctolagus cuniculus, UniProt G1T4Q9); experiment: CT-L proteolytic activity assay, fluorogenic peptide Suc-Leu-Leu-Val-Tyr-AMC; type: biochemical; conditions: for IC50: IC50 (μM) CT-L, 1 nM purified 20S rabbit proteasome, 20 μM Suc-Leu-Leu-Val-Tyr-AMC, 1 h at 37 °C, average of 2 or more determinations; for fold loss of CT-L activity compared to 11ad: relative to 11ad
T1 sequence (G1T4Q9 60-263): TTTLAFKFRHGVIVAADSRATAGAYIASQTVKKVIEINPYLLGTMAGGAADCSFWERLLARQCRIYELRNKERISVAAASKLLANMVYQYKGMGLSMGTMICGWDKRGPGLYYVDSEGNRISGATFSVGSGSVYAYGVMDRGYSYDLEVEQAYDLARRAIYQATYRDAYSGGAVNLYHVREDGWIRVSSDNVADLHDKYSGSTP

[2] = tested on: CT-L activity of rabbit 20S proteasome; experiment: Dialysis using purified rabbit 20S proteasome; type: biochemical
How it was run: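 Dialysed (3500 MWCO) against assay buffer at 4 °C; sampled at 0, 0.25, 1, 2, 4 and 18 h. CT-L activity read with 20 μM Suc-LLVY-AMC, 1 h at 37 °C, AMC ex 355/em 460 nm. Normalised to DMSO control.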

[3] = molecular target: T2, T-L activity of purified 20S rabbit proteasome (Oryctolagus cuniculus, UniProt G1SWK8); experiment: T-L proteolytic activity assay, fluorogenic peptide Bz-Val-Gly-Arg-AMC; type: biochemical
T2 sequence (G1SWK8 44-271): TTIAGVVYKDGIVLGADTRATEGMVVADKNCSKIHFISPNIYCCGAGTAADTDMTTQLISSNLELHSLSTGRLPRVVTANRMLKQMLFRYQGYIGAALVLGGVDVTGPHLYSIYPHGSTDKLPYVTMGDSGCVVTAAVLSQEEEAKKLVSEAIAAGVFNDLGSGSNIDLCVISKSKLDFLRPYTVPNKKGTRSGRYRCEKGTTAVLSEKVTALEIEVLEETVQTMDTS

[4] = molecular target: PGPH-L activity of purified 20S rabbit proteasome (Oryctolagus cuniculus, UniProt G1T235); experiment: PGPH-L proteolytic activity assay, fluorogenic peptide Z-Leu-Leu-Glu-AMC; type: biochemical
[5] = molecular target: proteasomal CT-L activity in intact human MDA-MB-468 cancer cells (Homo sapiens, UniProt P28074); experiment: CT-L activity in intact MDA-MB-468 cells; type: cell-based
MDA-MB-468 cells = experiment: MTT proliferation/survival assay; type: cell-based, human; conditions: 120 h incubation
How it was run: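 MDA-MB-468 cells were grown in DMEM with 10% FBS and penicillin/streptomycin at 37 °C in 5% CO2, then attached overnight. They were exposed to varying inhibitor concentrations for 120 h. MTT (1 mg/ml in fresh medium) was added for 3 h, formazan dissolved in DMSO, and absorbance read at 540 nm. IC50 came from the fit Y = M + (L–M)/(1+10^(X–logIC50)).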

Structure (SMILES): CC(C)N(Cc1nc(-c2ccccc2)no1)C(=O)COc1ccc2cc(Br)ccc2c1 [Compound 11r, 2-(6-Bromonaphthalen-2-yloxy)-N-isopropyl-N-((3-phenyl-1,2,4-oxadiazol-5-yl)methyl)acetamide]
- IC50 [1]: > 10 µM

Structure (SMILES): Cc1ccc(OCC(=O)N(Cc2nc(-c3ccc(C)cc3)no2)CC(C)C)cc1 [Compound 12a, N-Isobutyl-N-((3-p-tolyl-1,2,4-oxadiazol-5-yl)methyl)-2-(p-tolyloxy)acetamide]
- fold loss of CT-L activity compared to 1 ([1]; relative to compound 1): 4 fold

Structure (SMILES): CC(=O)N[C@@H](CSC(=O)[C@]1([C@@H](O)C(C)C)NC(=O)[C@H](C)[C@@H]1O)C(=O)O [lactacystin, reference compound]
- CT-L activity recovered upon dialysis ([2]; after 18 hours of dialysis, lactacystin 2.5 μM): very little CT-L activity was recovered

Structure (SMILES): CCCc1ccc(OCC(=O)N(Cc2nc(-c3cnccn3)no2)C(C)C)cc1 [Compound 11am, N-Isopropyl-2-(4-propylphenoxy)-N-((3-(pyrazin-2-yl)-1,2,4-oxadiazol-5-yl)methyl)acetamide]
- fold loss of CT-L activity compared to 11ad [1]: 3 fold

Structure (SMILES): CCCc1ccc(OCC(=O)N(Cc2nc(-c3cccnc3)no2)C(C)C)cc1 [Compound 11ad]
- fold more potent than 1 (CT-L IC50) ([1]; relative to compound 1): 22 fold
- IC50 [3]: > 100 µM
- IC50 [4]: > 100 µM
- IC50 [5]: 0.37 µM
- inhibition of tumor cell survival/proliferation (MTT) (MDA-MB-468 cells): inhibited survival/proliferation; also recorded: anti-proliferative activity at low micromolar concentrations

Structure (SMILES): CCN(Cc1nc(-c2ccc(C)cc2)no1)C(=O)COc1ccc(C)cc1 [Compound 12b, N-Ethyl-N-((3-p-tolyl-1,2,4-oxadiazol-5-yl)methyl)-2-(p-tolyloxy)acetamide]
- fold loss of CT-L activity compared to 1 ([1]; relative to compound 1): 10 fold

Structure (SMILES): CCCc1ccc(OCC(=O)N(Cc2nc(-c3ncccn3)no2)C(C)C)cc1 [Compound 11ao, N-Isopropyl-2-(4-propylphenoxy)-N-((3-(pyrimidin-2-yl)-1,2,4-oxadiazol-5-yl)methyl)acetamide]
- fold loss of CT-L activity compared to 11ad [1]: 40 fold

Structure (SMILES): Cc1ccc(OCC(=O)N(Cc2nc(-c3ccc(C)cc3)no2)C(C)C)cc1 [Compound 1, N-Isopropyl-N-((3-p-tolyl-1,2,4-oxadiazol-5-yl)methyl)-2-(p-tolyloxy)acetamide]
- IC50 [3]: > 100 µM
- IC50 [4]: > 100 µM
- inhibition of tumor cell survival/proliferation (MTT) (MDA-MB-468 cells): inhibited survival/proliferation
- time to full recovery of CT-L activity upon dialysis ([2]; pre-incubation with 10 μM compound for 30 min, dialysis at 4 °C): ≤ 2 h

Structure (SMILES): CC(C)N(Cc1nc(-c2ccccc2)no1)C(=O)COc1ccc(-c2ccccc2)cc1 [Compound 11q, 2-(Biphenyl-4-yloxy)-N-isopropyl-N-((3-phenyl-1,2,4-oxadiazol-5-yl)methyl)acetamide]
- IC50 [1]: > 10 µM

Next, values leading:

- IC50 [1]: > 10 µM
Structure (SMILES): Cc1ccc(OCC(=O)N(CCc2nc(-c3ccccc3)no2)C(C)C)cc1 [Compound 23, N-Isopropyl-N-(2-(3-phenyl-1,2,4-oxadiazol-5-yl)ethyl)-2-(p-tolyloxy)acetamide]

- fold loss of CT-L inhibitory activity compared to 11b ([1]; relative to 11b): 16 fold
Structure (SMILES): CC(C)N(Cc1nc(-c2ccccc2)no1)C(=O)COc1ccc(F)cc1 [Compound 11s, 2-(4-Fluorophenoxy)-N-isopropyl-N-((3-phenyl-1,2,4-oxadiazol-5-yl)methyl)acetamide]

- fold loss of CT-L activity compared to 1 ([1]; relative to compound 1): 10 fold
Structure (SMILES): CC(C)N(Cc1nc(-c2ccccc2)no1)C(=O)COc1ccccc1 [Compound 11j, N-Isopropyl-2-phenoxy-N-((3-phenyl-1,2,4-oxadiazol-5-yl)methyl)acetamide]

- fold loss of CT-L activity compared to 1 ([1]; relative to compound 1): 14 fold
Structure (SMILES): Cc1ccc(-c2noc(CN(C(=O)COc3ccccc3)C(C)C)n2)cc1 [Compound 11k, N-Isopropyl-2-phenoxy-N-((3-p-tolyl-1,2,4-oxadiazol-5-yl)methyl)acetamide]

- IC50 [1]: > 10 µM
Structure (SMILES): Cc1ccc(CNC(=O)N(Cc2nc(-c3ccccc3)no2)C(C)C)cc1 [Compound 14, 1-Isopropyl-3-(4-methylbenzyl)-1-((3 phenyl-1,2,4-oxadiazol-5-yl)methyl)urea]

- fold loss of CT-L activity compared to 1 ([1]; relative to compound 1): 18 fold
Structure (SMILES): CC(C)N(Cc1nc(-c2ccc(C(F)(F)F)cc2)no1)C(=O)COc1ccccc1 [Compound 11l, N-Isopropyl-2-phenoxy-N-((3-(4-(trifluoromethyl)phenyl)-1,2,4-oxadiazol-5-yl)methyl)acetamide]
